Laboratory results as given in ChEMBL document CHEMBL5705894, “SB1518, a novel macrocyclic pyrimidine-based JAK2 inhibitor for the treatment of myeloid and lymphoid malignancies” (Leukemia, 2011).
Calls of active or inactive are those of the source. The calls are words filed in the database; no cut-off is given here.

Experiments:
[1] = test system: Tyrosine-protein kinase JAK2 (Homo sapiens), O60674 [V617F]; settings: HEL 92.1.7, dose 8-1000 nM, time 3.0 hrs
[2] = test system: KATO III stomach cancer cell line; test: Antiproliferative activity against human KATO III stomach cancer cell line assessed as inhibition of cell viability incubated for 48 hrs by CellTiterGlo assay; assay type: functional, cell-based
Procedure, shortened: (§1)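 Cells seeded at 30–50% confluency in 96-well plates, then treated the next day in triplicate at up to 10 μM for 48 h. Viability read by CellTiter-Glo luminescence. IC50 taken from fitted dose–response curves.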

[3] = In vivo inhibition of JAK2 V617F mutant in athymic BALB/c nude mouse xenografted with mouse BaF3 cells administered for 24 hrs; assay type: functional
[4] = test system: Tyrosine-protein kinase JAK2 (Homo sapiens), O60674 [V617F]; settings: SET2, dose 8-1000 nM, time 3.0 hrs
A549 = test: Antiproliferative activity against human A549 cells assessed as inhibition of cell viability incubated for 48 hrs by CellTiterGlo assay; assay type: functional, cell-based; settings: A549, 48 h
Procedure, shortened: as §1

MCF7 = test: Antiproliferative activity against human MCF7 cells assessed as inhibition of cell viability incubated for 48 hrs by CellTiterGlo assay; assay type: functional, cell-based; settings: MCF7, 48 h
Procedure, shortened: as §1

[5] = target: Tyrosine-protein kinase JAK2 (Homo sapiens) (UniProt O60674); settings: HEK-293T, dose 8-1000 nM, time 3.0 hrs
[6] = target: Tyrosine-protein kinase JAK2 (Homo sapiens) (UniProt O60674); settings: Jurkat, dose 40-1000 nM, time 3.0 hrs
Karpas-1106P [7] = test: Induction of apoptosis in human KARPAS-1106P cells assessed as activation of caspase-3/7 incubated for 16 hrs; assay type: functional, cell-based
Procedure, shortened: (§2)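 SET-2 and Karpas 1106P cells were exposed to graded drug concentrations for 16 h. Apoptosis was read as caspase-3/7 activation.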

BaF3 = test: Antiproliferative activity against mouse BaF3 cells harboring JAK2 V617F mutant assessed as inhibition of cell viability incubated for 48 hrs by CellTiterGlo assay; assay type: functional, cell-based; settings: BaF3, 48 h
Procedure, shortened: as §1

U-266 = test: Antiproliferative activity against human U-266 cells assessed as inhibition of cell viability incubated for 48 hrs by CellTiterGlo assay; assay type: functional, cell-based; settings: U-266, 48 h
Procedure, shortened: as §1

SET-2 [8] = test: Anti-tumor activity against human SET2 cells xenografted in SCID Beige mouse assessed as tumor growth inhibition at 150 mg/kg, po administered for 18 days and measured twice a week relative to control; assay type: functional; settings: SET-2, 432 h, time 18 day, read-out: TGI
Procedure, shortened: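 SCID beige mice received 5 × 10^6 SET-2 cells subcutaneously in the right flank, in serum-free medium mixed 1:1 with Matrigel. Dosing began when tumors averaged about 280 mm3 (day 31). Oral gavage at 10 ml/kg for 18 consecutive days, 12 mice per group. Caliper volume = (w² × l)/2. Animals were killed 3 h after the final dose.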

[9] = target: Tyrosine-protein kinase JAK2 (Homo sapiens) (UniProt O60674); settings: HEK-293T, dose 8-1000 nM, time 3.0 hrs; remark: listed apart in the source
HCT-116 = test: Antiproliferative activity against human HCT-116 cells assessed as inhibition of cell viability incubated for 48 hrs by CellTiterGlo assay; assay type: functional, cell-based; settings: HCT-116, 48 h
Procedure, shortened: as §1

[10] = test system: Tyrosine-protein kinase JAK2 (Homo sapiens), O60674 [V617F]; settings: HEL 92.1.7, dose 1000.0 nM, time 4-24 hrs
SET-2 [11] = test: Induction of apoptosis in human SET2 cells assessed as activation of caspase-3/7 incubated for 16 hrs; assay type: functional, cell-based
Procedure, shortened: as §2

Karpas-1106P [12] = test: Induction of cell cycle arrest in human KARPAS-1106P cells expressing JAK2 assessed as decrease in accumulation of cells at S phase incubated for 24 hrs by PI staining based flow cytometry; assay type: functional
Procedure, shortened: (§3)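 Cells were fixed in 70% ice-cold ethanol and stained with propidium iodide, then analysed by flow cytometry for cell-cycle distribution.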

Jurkat E6.1 = test: Antiproliferative activity against human Jurkat E6.1 cells assessed as inhibition of cell viability incubated for 48 hrs by CellTiterGlo assay; assay type: functional, cell-based; settings: Jurkat E6.1, 48 h
Procedure, shortened: as §1

Mus musculus [13] = test: In vivo inhibition of JAK2 V617F mutant in SCID Beige mouse xenografted with human SET2 cells assessed as increased JAK2 phosphorylation at Y1007/8 by immunoblotting analysis; assay type: functional, organism-based; settings: dose 75-150 mg/kg, route po
Procedure, shortened: (§4)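 Subcutaneous SET-2 tumors in SCID beige mice. Single oral doses of 75 or 150 mg/kg were given at about 300 mm3 tumor size; in the chronic arm, dosing ran for 18 days. Tumors were collected 3 h post-dose, lysed, and immunoblotted for pJAK2 (Y1007/8) and pSTAT5.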

PC-3 = test: Antiproliferative activity against human PC-3 cells assessed as inhibition of cell viability incubated for 48 hrs by CellTiterGlo assay; assay type: functional, cell-based; settings: PC-3, 48 h
Procedure, shortened: as §1

Mus musculus [14] = test: In vivo inhibition of JAK2 V617F mutant in SCID Beige mouse xenografted with human SET2 cells assessed as decreased STAT5 phosphorylation at Y694 by immunoblotting analysis; assay type: functional, organism-based; settings: dose 75-150 mg/kg, route po
Procedure, shortened: as §4

[15] = test system: Tyrosine-protein kinase JAK2 (Homo sapiens), O60674 [V617F]; settings: HEL 92.1.7, dose 8-1000 nM, time 3.0 hrs; remark: listed apart in the source
[16] = Antiproliferative activity against mouse 32D cells harboring JAK2 assessed as inhibition of cell viability incubated for 48 hrs by CellTiterGlo assay; assay type: functional, cell-based
Procedure, shortened: as §1

[17] = test system: Tyrosine-protein kinase JAK2 (Homo sapiens), O60674 [V617F]; settings: SET2, dose 1000.0 nM, time 3.0 hrs
SNU-475 = test: Antiproliferative activity against human SNU-475 cells assessed as inhibition of cell viability incubated for 48 hrs by CellTiterGlo assay; assay type: functional, cell-based; settings: SNU-475, 48 h
Procedure, shortened: as §1

SET-2 [18] = test: Induction of cell cycle arrest in human SET2 cells expressing JAK2 V617F mutant assessed as accumulation of cells at G0/1 phase incubated for 24 hrs by PI staining based flow cytometry; assay type: functional
Procedure, shortened: as §3

Chain of Tyrosine-protein kinase JAK2 (Homo sapiens), O60674 [V617F] (O60674 whole entry V617F): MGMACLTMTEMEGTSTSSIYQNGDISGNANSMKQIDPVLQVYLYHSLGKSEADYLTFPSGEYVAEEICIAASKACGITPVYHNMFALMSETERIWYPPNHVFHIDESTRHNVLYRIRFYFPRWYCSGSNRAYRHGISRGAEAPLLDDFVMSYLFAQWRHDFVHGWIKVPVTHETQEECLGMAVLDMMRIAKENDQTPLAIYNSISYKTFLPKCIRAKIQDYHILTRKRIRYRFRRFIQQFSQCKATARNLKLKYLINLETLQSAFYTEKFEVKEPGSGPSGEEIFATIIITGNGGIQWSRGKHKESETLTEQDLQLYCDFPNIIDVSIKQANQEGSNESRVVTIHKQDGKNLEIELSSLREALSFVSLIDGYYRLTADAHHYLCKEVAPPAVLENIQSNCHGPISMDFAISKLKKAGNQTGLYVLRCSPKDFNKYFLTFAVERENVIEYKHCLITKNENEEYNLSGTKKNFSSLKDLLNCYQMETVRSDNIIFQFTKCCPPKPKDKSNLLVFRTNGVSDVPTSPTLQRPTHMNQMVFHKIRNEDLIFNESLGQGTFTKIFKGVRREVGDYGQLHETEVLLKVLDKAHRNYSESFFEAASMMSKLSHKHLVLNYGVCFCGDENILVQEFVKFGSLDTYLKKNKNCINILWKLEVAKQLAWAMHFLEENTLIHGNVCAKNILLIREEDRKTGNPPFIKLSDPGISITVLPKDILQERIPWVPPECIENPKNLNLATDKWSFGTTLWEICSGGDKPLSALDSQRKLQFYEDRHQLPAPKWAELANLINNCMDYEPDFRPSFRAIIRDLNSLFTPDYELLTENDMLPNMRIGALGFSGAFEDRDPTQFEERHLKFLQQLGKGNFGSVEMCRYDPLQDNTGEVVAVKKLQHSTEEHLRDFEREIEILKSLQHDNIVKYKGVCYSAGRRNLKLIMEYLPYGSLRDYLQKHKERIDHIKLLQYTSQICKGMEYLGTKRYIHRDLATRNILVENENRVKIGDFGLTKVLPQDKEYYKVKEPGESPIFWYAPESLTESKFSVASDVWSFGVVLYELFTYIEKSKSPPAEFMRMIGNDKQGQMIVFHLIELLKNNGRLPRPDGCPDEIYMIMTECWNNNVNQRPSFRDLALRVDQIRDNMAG
Chain of Tyrosine-protein kinase JAK2 (Homo sapiens) (O60674 whole entry): as the sequence (O60674 whole entry V617F) above, with F617V counted along it

C1=N/C2=N/c3ccc(OCCN4CCCC4)c(c3)COC/C=C/COCc3cccc(c3)C(=C1)N2 [PACRITINIB]
inhibition [1]: Active | IC50 [2]: 2060 nM | FIC50 [3]: 0.019 µM | inhibition [4]: Dose-Dependent Effect | IC50 (A549): 2550 nM | IC50 (MCF7): 853 nM | inhibition [5]: Dose-Dependent Effect | inhibition [6]: Active | Activity (Karpas-1106P [7]): Dose-Dependent Effect | EC50 (Karpas-1106P [7]): 1120 nM | IC50 (BaF3): 160 nM | IC50 (U-266): 1350 nM | inhibition in vivo at 150 mg/kg (SET-2 [8]): 61% | inhibition [9]: Dose-Dependent Effect | IC50 (HCT-116): 1690 nM | inhibition [10]: Tde | Activity (SET-2 [11]): Dose-Dependent Effect | EC50 (SET-2 [11]; SET-2, 16 h): 571 nM | Activity (Karpas-1106P [12]): Dose-Dependent Effect | IC50 (Jurkat E6.1): 839 nM | Activity (Mus musculus [13]): Dose-Dependent Effect | IC50 (PC-3): 770 nM | Activity (Mus musculus [14]): Dose-Dependent Effect | inhibition [15]: Dose-Dependent Effect | IC50 [16]: 402 nM | inhibition [17]: Active | IC50 (SNU-475): 2440 nM | Activity (SET-2 [18]): Dose-Dependent Effect
